Results on three compounds are retold here after ChEMBL document CHEMBL1137722, “Synthesis and pharmacological evaluation of a novel series of 5-(substituted)aryl-3-(3-coumarinyl)-1-phenyl-2-pyrazolines as novel anti-inflammatory and analgesic agents” (Eur J Med Chem, 2009).

One data set deals with Rattus norvegicus. Put plainly: Antipyretic activity in yeast-induced pyrexia albino rat model assessed as temperature index measured by sum of mean rectal temperature changes from 0 to 5 hrs at 200 mg/kg, po administered 30 mins after 18 hrs of yeast challenge (Rvb=39.6 degC). It counts as functional.
Conditions: not given
On to `COc1cccc([C@H]2CC(c3cc4ccccc4oc3=O)=NN2c2ccccc2)c1`, for which the Activity is -5.1 °C.

A further data set deals with Rattus norvegicus. Nature of the data set: Antipyretic activity in yeast-induced pyrexia albino rat model assessed as mean rectal temperature at 135 mg/kg, po administered 30 mins after 18 hrs of yeast challenge measured after 5 hrs postdosing (Rvb=38.2 degC). It is filed as functional.
Conditions: not given
For the compound `CC(=O)Nc1ccc(O)cc1` [ACETAMINOPHEN], the Activity was 37 °C.

Test system in another data set: not listed separately
Nature of the data set: Acute toxicity in po dosed albino mouse assessed as maximum tolerated dose. It counts as organism-based. Conditions: in vivo. The gist of the method: (§1)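 Albino mice of either sex (20–25 g), 12 groups of six, fasted 24 h with water available. Given oral doses rising through 10, 20, 100, 200, 1000 and 2000 mg/kg. Watched continuously for 3 h for behavioural, neurological and autonomic signs, then every 30 min for the next 3 h, then up to 24 h or until death. Guideline: OECD.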
As usually defined, the MTD is the highest dose tested that stayed within the study's limit of toxicity. Regarding `O=c1oc2ccccc2cc1C1=NN(c2ccccc2)[C@@H](c2ccc(O)cc2)C1`, the MTD came out at 2000 mg/kg.
On the same count and under the same terms, the figure for `COc1cccc([C@H]2CC(c3cc4ccccc4oc3=O)=NN2c2ccccc2)c1` is 2000 mg/kg.

For the next data set, the system named is Rattus norvegicus. Nature of the data set: Antipyretic activity in yeast-induced pyrexia albino rat model assessed as temperature index measured by sum of mean rectal temperature changes from 0 to 5 hrs at 135 mg/kg, po administered 30 mins after 18 hrs of yeast challenge (Rvb=39.0 degC). It is filed as functional.
Conditions: not given
For `CC(=O)Nc1ccc(O)cc1` [ACETAMINOPHEN], the Activity is -6.7 °C.

The test system of the next data set is Mus musculus. Put plainly: Acute toxicity in albino mouse assessed as mortality up to 2000 mg/kg, po after 24 hrs. It counts as organism-based. Details: dose 2000 mg/kg, route oral. Particulars: in vivo. A digest of the protocol:
as §1
In the case of `O=c1oc2ccccc2cc1C1=NN(c2ccccc2)[C@@H](c2ccc(O)cc2)C1`, the Activity result is reported as “Non-toxic”.
Still for that read-out and setting: the entry for `COc1cccc([C@H]2CC(c3cc4ccccc4oc3=O)=NN2c2ccccc2)c1` is “Non-toxic”.

The next data set relates to Rattus norvegicus. Nature of the data set: Antipyretic activity in yeast-induced pyrexia albino rat model assessed as mean rectal temperature at 200 mg/kg, po administered 30 mins after 18 hrs of yeast challenge measured after 4 hrs postdosing (Rvb=38.7 degC). It counts as functional.
Conditions: not given
In the case of `COc1cccc([C@H]2CC(c3cc4ccccc4oc3=O)=NN2c2ccccc2)c1`, the Activity is 38.2 °C.

Another data set deals with Rattus norvegicus. Nature of the data set: Antiinflammatory activity in albino rat acute inflammatory model assessed as inhibition of carrageenan-induced paw edema at 200 mg/kg, po dosed 1 hr before carrageenan challenge measured after 2 hrs relative to control. It counts as functional.
Conditions: not given
A digest of the protocol:
(§2)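 Male albino rats (170–220 g), fasted at least 12 h with water available, groups of six. Oral dosing with 0.5% sodium CMC vehicle control. One hour later, 0.05 ml of 1% carrageenan was injected subplantar into the left hind paw. Paw volume was measured by digital plethysmometer at 0, 2 and 4 h. % inhibition = [1 − treated/control edema volume] × 100, n=6.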
(In general: In the carrageenan paw model, swelling and tenderness develop within hours.)
A word on the inhibition in vivo: it is the percentage by which the read-out fell short of the control. Turning to `O=c1oc2ccccc2cc1C1=NN(c2ccccc2)[C@@H](c2ccc(O)cc2)C1`, the inhibition in vivo at 200 mg/kg was 28.8%.
Same read-out and setting: the figure for `COc1cccc([C@H]2CC(c3cc4ccccc4oc3=O)=NN2c2ccccc2)c1` is 38.3%.

The next data set deals with Rattus norvegicus. Put plainly: Antipyretic activity in yeast-induced pyrexia albino rat model assessed as mean rectal temperature at 200 mg/kg, po administered 30 mins after 18 hrs of yeast challenge measured after 3 hrs postdosing (Rvb=38.9 degC). It counts as functional.
Conditions: not given
Consider `COc1cccc([C@H]2CC(c3cc4ccccc4oc3=O)=NN2c2ccccc2)c1`, for which the Activity was 38.6 °C.

Another data set concerns Rattus norvegicus. Nature of the data set: Antipyretic activity in yeast-induced pyrexia albino rat model assessed as mean rectal temperature at 135 mg/kg, po administered 30 mins after 18 hrs of yeast challenge measured after 1 hr postdosing (Rvb=39.4 degreeC). It counts as functional.
Conditions: not given
Consider `CC(=O)Nc1ccc(O)cc1` [ACETAMINOPHEN], for which the Activity is 38.4 °C.

A further data set has as its system Rattus norvegicus. Put plainly: Antipyretic activity in yeast-induced pyrexia albino rat model assessed as mean rectal temperature at 135 mg/kg, po administered 30 mins after 18 hrs of yeast challenge measured after 3 hrs postdosing (Rvb=38.9 degC). It is filed as functional.
Conditions: not given
As for `CC(=O)Nc1ccc(O)cc1` [ACETAMINOPHEN], the Activity turned out to be 37.6 °C.

For the next data set, the system named is Rattus norvegicus. Put plainly: Antipyretic activity in yeast-induced pyrexia albino rat model assessed as mean rectal temperature at 135 mg/kg, po administered 30 mins after 18 hrs of yeast challenge measured after 4 hrs postdosing (Rvb=38.7 degC). It is filed as functional.
Conditions: not given
In the case of `CC(=O)Nc1ccc(O)cc1` [ACETAMINOPHEN], the Activity came out at 37.3 °C.

For the next data set, the system named is Rattus norvegicus. Put plainly: Antipyretic activity in yeast-induced pyrexia albino rat model assessed as mean rectal temperature at 135 mg/kg, po administered 30 mins after 18 hrs of yeast challenge measured after 2 hrs postdosing (Rvb=39.2 degC).
Conditions: not given
It is filed as functional.
Consider `CC(=O)Nc1ccc(O)cc1` [ACETAMINOPHEN], for which the Activity worked out at 38 °C.

Another data set has as its system Rattus norvegicus. Put plainly: Antipyretic activity in yeast-induced pyrexia albino rat model assessed as mean rectal temperature at 200 mg/kg, po administered 30 mins after 18 hrs of yeast challenge measured after 2 hrs postdosing (Rvb=39.2 degC). It counts as functional.
Conditions: not given
Turning to `COc1cccc([C@H]2CC(c3cc4ccccc4oc3=O)=NN2c2ccccc2)c1`, the Activity amounted to 38.8 °C.

For another data set, the system named is Rattus norvegicus. Nature of the data set: Antiinflammatory activity in albino rat acute inflammatory model assessed as inhibition of carrageenan-induced paw edema at 200 mg/kg, po dosed 1 hr before carrageenan challenge measured after 4 hrs relative to control. It is filed as functional.
Conditions: not given
A digest of the protocol:
as §2
With `O=c1oc2ccccc2cc1C1=NN(c2ccccc2)[C@@H](c2ccc(O)cc2)C1`, the inhibition in vivo at 200 mg/kg worked out at 34.6%.
The same measure, in the same setting: the figure for `COc1cccc([C@H]2CC(c3cc4ccccc4oc3=O)=NN2c2ccccc2)c1` is 61.5%.

In a further data set the test system is Rattus norvegicus. Nature of the data set: Antipyretic activity in yeast-induced pyrexia albino rat model assessed as mean rectal temperature at 200 mg/kg, po administered 30 mins after 18 hrs of yeast challenge measured after 1 hr postdosing (Rvb=39.4 degC).
Conditions: not given
It counts as functional.
Consider `COc1cccc([C@H]2CC(c3cc4ccccc4oc3=O)=NN2c2ccccc2)c1`, for which the Activity worked out at 39.4 °C.

For the next data set, the system named is Mus musculus. Nature of the data set: Analgesic activity in albino mouse assessed as protection against glacial acetic acid-induced writhing response at 200 mg/kg, po pretreated 0.5 hrs before glacial acetic acid challenge measured for 15 mins. It is filed as functional.
Conditions: not given
The gist of the method:
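Albino mice of either sex (20–25 g). Mice were pre-screened the day before for writhing, and only responders were used. Compound was given orally as a suspension in 0.5% sodium CMC 30 min before glacial acetic acid challenge. Stretching episodes were counted for 15 min. Results are the group mean, n=6, with % protection against control.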
For orientation: An intraperitoneal irritant provokes the stretching counted in writhing tests.
`COc1cccc([C@H]2CC(c3cc4ccccc4oc3=O)=NN2c2ccccc2)c1`: the Activity came out at 35%.

For the next data set, the system named is Rattus norvegicus. Put plainly: Antipyretic activity in yeast-induced pyrexia albino rat model assessed as mean rectal temperature at 200 mg/kg, po administered 30 mins after 18 hrs of yeast challenge measured after 5 hrs postdosing (Rvb=38.2 degC). It is filed as functional.
Conditions: not given
Regarding `COc1cccc([C@H]2CC(c3cc4ccccc4oc3=O)=NN2c2ccccc2)c1`, the Activity is 37.9 °C.

In a further data set the test system is Rattus norvegicus. Put plainly: Gastrointestinal toxicity in starved albino rat stress model assessed as ulcer index at 200 mg/kg, po after 7 hrs. Conditions: in vivo. Details: dose 200 mg/kg, route oral. It is filed as organism-based. A digest of the protocol:
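Albino rats of either sex, 170–250 g, six per group, starved 48 h with water ad libitum. Dosed orally as a suspension in 0.5% sodium CMC, test compounds at 200 mg/kg b.w. Killed 7 h later. Stomach opened along the greater curvature and everted. Ulcer index from lesion counts in five size classes, ranging from pinpoint to >4 mm diameter.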
For `COc1cccc([C@H]2CC(c3cc4ccccc4oc3=O)=NN2c2ccccc2)c1`, the UI amounted to 2.12.

The next data set deals with Rattus norvegicus. Put plainly: Antiinflammatory activity in albino rat chronic arthritis model assessed as inhibition of Freund's adjuvant-induced paw edema at 200 mg/kg, po administered on day 16 to 19 post Freund's adjuvant challenge measured on day 19 relative to control. It is filed as functional.
Conditions: not given
The gist of the method: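 Male albino rats (150–230 g) received 0.1 ml heat-killed M. tuberculosis (Freund's complete adjuvant) into the left hind footpad on day 1. Rats with developed arthritis on day 15 were split into groups of six. Dosing was oral, days 16–19, with 1 ml 0.5% sodium CMC as control. Paw volume, body weight and secondary lesions were recorded daily. % inhibition was calculated from day 15, n=6.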
Regarding `COc1cccc([C@H]2CC(c3cc4ccccc4oc3=O)=NN2c2ccccc2)c1`, the inhibition in vivo at 200 mg/kg came to 20.9%.
